Data reported in article PMC3625064 (Molecular cell, 2012).
Residue numbers refer to the chain shown, from its start. Names may count otherwise. One block for each molecule: values may come before it. No end group written: not given here.

Assays:
LSD2 [1] = molecular target: T1, LSD2 (Homo sapiens, UniProt Q8NB78); experiment: nucleosome demethylation assay, stimulation; format: biochemical
T1 sequence (Q8NB78 1-822): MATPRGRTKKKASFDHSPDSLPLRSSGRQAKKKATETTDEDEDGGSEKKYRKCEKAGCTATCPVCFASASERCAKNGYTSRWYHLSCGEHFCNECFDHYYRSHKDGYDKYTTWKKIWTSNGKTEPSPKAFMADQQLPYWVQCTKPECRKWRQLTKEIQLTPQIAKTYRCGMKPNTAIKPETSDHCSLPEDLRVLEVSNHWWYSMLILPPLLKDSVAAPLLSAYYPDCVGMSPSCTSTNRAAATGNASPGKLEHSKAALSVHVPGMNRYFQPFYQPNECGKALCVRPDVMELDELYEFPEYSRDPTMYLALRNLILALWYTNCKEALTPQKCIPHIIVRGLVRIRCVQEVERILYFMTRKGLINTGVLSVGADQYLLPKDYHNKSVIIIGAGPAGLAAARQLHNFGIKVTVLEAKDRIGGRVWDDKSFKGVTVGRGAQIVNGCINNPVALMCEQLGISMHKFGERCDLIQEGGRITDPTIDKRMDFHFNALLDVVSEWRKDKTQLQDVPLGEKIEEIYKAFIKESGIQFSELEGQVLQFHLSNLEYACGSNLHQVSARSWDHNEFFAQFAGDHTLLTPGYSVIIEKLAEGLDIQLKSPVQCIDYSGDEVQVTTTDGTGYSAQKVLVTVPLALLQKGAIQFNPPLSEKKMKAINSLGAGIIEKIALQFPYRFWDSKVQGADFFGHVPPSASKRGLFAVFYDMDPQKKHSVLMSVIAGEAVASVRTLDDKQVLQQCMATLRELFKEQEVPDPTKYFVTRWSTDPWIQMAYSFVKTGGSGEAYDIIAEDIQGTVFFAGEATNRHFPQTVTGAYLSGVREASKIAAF

LSD2 [2] = molecular target: T1, LSD2; experiment: H3K4me2 peptide; format: biochemical; conditions: 50 μM H3K4me2 peptide (1–21), 50 mM Tris-HCl pH 8.5, 50 mM KCl, 5 mM MgCl2, 5% glycerol, 37°C, 30 min; MALDI-TOF MS
Procedure, shortened: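 Purified LSD2, full-length or truncated (residues 51–822), incubated with NPAC-derived peptides or proteins and 50 μM H3K4me2 peptide (residues 1–21, >95% pure by HPLC and MS) in 50 mM Tris-HCl pH 8.5, 50 mM KCl, 5 mM MgCl2, 5% glycerol, 37°C, 30 min. Products desalted on C18 tips; MALDI-TOF MS at constant laser intensity across samples.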

[3] = molecular target: T2, LSD2 (residues 51–822), as crystallised with NPAC (human, UniProt Q8NB78 51-822); experiment: crystal structure
T2 sequence: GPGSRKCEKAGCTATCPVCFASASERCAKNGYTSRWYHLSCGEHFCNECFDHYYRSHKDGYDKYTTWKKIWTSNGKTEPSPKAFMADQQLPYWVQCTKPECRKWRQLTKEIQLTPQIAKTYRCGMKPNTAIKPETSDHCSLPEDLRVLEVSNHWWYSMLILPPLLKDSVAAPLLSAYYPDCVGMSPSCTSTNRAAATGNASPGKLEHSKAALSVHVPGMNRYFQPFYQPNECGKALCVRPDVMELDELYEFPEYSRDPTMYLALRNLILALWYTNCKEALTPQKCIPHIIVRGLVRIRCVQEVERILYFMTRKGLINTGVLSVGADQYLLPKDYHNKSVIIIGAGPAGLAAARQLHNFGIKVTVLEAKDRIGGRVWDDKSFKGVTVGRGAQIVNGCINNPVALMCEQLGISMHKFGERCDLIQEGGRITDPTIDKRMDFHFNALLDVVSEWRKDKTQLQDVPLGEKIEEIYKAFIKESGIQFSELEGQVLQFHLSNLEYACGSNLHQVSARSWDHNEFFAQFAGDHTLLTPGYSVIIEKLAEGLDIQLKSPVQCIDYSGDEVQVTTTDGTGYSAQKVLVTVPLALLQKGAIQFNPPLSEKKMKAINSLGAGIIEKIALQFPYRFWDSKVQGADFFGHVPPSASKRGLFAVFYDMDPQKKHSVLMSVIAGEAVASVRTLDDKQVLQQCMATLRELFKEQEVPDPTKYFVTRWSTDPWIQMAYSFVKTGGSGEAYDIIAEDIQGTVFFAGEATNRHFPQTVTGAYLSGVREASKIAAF

LSD2 [4] = molecular target: T1, LSD2; experiment: GST pull-down of His-LSD2; format: binding; conditions: GST pull-down of purified His-LSD2, SDS-PAGE, Coomassie blue staining
Procedure, shortened: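 GST and GST-tagged wild-type or mutant NPAC proteins (linker-region and binding-site mutants) were used to pull down purified His-LSD2. His-LSD2 in input and bound fractions was resolved by SDS-PAGE and stained with Coomassie blue.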

[5] = molecular target: T3, LSD2 used for isothermal titration calorimetry (human, UniProt Q8NB78 1-822); experiment: ITC
T3 sequence (looked up): T1 sequence (Q8NB78 1-822)

nucleosomal H3K4me2 = experiment: nucleosome demethylation assay, demethylase activity toward nucleosomal H3K4me2; format: biochemical; conditions: recombinant NPAC, or NPAC complex purified from HeLa cells via TAP; immunoblot
Procedure, shortened: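 Nucleosomes purified from HeLa cells were incubated with tandem-affinity-purified NPAC or LSD2 complexes from HeLa cells, with or without added recombinant NPAC. H3K4 demethylation was assessed by SDS-PAGE and immunoblot with methylation-specific histone H3 antibodies.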

LSD2 [6] = molecular target: T1, LSD2; experiment: shorter H3K4me2 peptide; format: biochemical; conditions: H3K4me2 peptide (residues 1–15) as substrate; Figures S6A and S6B
Procedure, shortened: (§1)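 Purified LSD2 (full-length or residues 51–822) was incubated with NPAC-derived peptides or proteins and an H3K4me2 peptide substrate. Products were desalted on C18 tips and analysed by MALDI-TOF MS at constant laser intensity for me1/me2 masses.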

[7] = system: LSD2 histone demethylation in U2OS cells; experiment: immunofluorescence of histone marks in U2OS cells coexpressing LSD2 and NPAC; format: cell-based; conditions: coexpression of NPAC and LSD2; Figure S1D and data not shown
Procedure, shortened: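 U2OS cells were transiently transfected with GFP-LSD2 alone or together with NPAC. Histone methylation marks were then detected by immunofluorescence with DAPI as DNA counterstain. Cells expressing similar levels of GFP-LSD2 were compared.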

LSD1 = experiment: nucleosome demethylation by LSD1, stimulation by NPAC; format: biochemical, human; conditions: nucleosomes; Figure S1B
LSD2 [8] = molecular target: T1, LSD2; experiment: longer H3K4me2 peptide; format: biochemical; conditions: H3K4me2 peptide (1–44) as substrate; Figure S6C
Procedure, shortened: as §1

binding result [3]: binds
B1: NPAC linker region (amino acids 152–268), as crystallised with LSD2 (domain or fragment, UniProt Q49A26 152-268, looked up)
chain: SERGSKSPLKRAQEQSPRKRGRPPKDEKDLTIPESSTVKGMMAGPMAAFKWQPTASEPVKDADPHFHHFLLSQTEKPAVCYQAITKKLKICEEETGSTSIQAADSTAVNGSITPTDK

Kd [5]: 0.93 ± 0.07 µM
Molecule: DPHAHHFLLSQT (peptide, UniProt Q49A26 214-225, looked up) [NPAC dodecapeptide (residues 214–225) F217A]

cofactor activity with shorter H3K4me2 peptide (residues 1–15) (LSD2 [6]): did not detect NPAC cofactor activity
B3: NPAC: NPAC/GLYR1 (UniProtKB/Swiss-Prot ID: Q49A26), contains PWWP domain, AT-hook motif, and dehydrogenase domain (protein, UniProt Q49A26 1-553, looked up)
Cytokine-like nuclear factor …: MAAVSLRLGDLVWGKLGRYPPWPGKIVNPPKDLKKPRGKKCFFVKFFGTEDHAWIKVEQLKPYHAHKEEMIKINKGKRFQQAVDAVEEFLRRAKGKDQTSSHNSSDDKNRRNSSEERSRPNSGDEKRKLSLSEGKVKKNMGEGKKRVSSGSSERGSKSPLKRAQEQSPRKRGRPPKDEKDLTIPESSTVKGMMAGPMAAFKWQPTASEPVKDADPHFHHFLLSQTEKPAVCYQAITKKLKICEEETGSTSIQAADSTAVNGSITPTDKKIGFLGLGLMGSGIVSNLLKMGHTVTVWNRTAEKCDLFIQEGARLGRTPAEVVSTCDITFACVSDPKAAKDLVLGPSGVLQGIRPGKCYVDMSTVDADTVTELAQVIVSRGGRFLEAPVSGNQQLSNDGMLVILAAGDRGLYEDCSSCFQAMGKTSFFLGEVGNAAKMMLIVNMVQGSFMATIAEGLTLAQVTGQSQQTLLDILNQGQLASIFLDQKCQNILQGNFKPDFYLKYIQKDLRLAIALGDAVNHPTPMAAAANEVYKRAKALDQSDNDMSAVYRAYIH
modifications: His tag
histone demethylase activity toward nucleosomes (nucleosomal H3K4me2): possesses no demethylase activity
change of H3K9me2 and other histone marks [7]: no detectable changes
stimulatory effect on nucleosome demethylation by LSD1 (LSD1): no stimulatory effect

More lines, now with the values behind:

Molecule: DPHFHHFLLSQT [NP.WT]
cofactor activity stimulating LSD2 demethylation of nucleosomes and synthetic histone peptides (summary) (LSD2 [1]; independent of PWWP module, discussion): robust cofactor activity
cofactor activity for LSD2 with H3K4me2 peptide (residues 1–21) as substrate (LSD2 [2]): can stimulate LSD2-mediated demethylation of H3K4me2 peptides

B2: NP.d3: truncation protein containing the linker region, residues 152–252; GST-tagged (protein)
chain: SERGSKSPLKRAQEQSPRKRGRPPKDEKDLTIPESSTVKGMMAGPMAAFKWQPTASEPVKDADPHFHHFLLSQTEKPAVCYQAITKKLKICEEETGSTSIQ
modifications: left off: GST, end not stated, kept
LSD2 binding / interaction (LSD2 [4]): capable of directly interacting with LSD2
LSD2 binding / interaction (LSD2 [4]; listed as linker region of NPAC): sufficient for LSD2 binding
cofactor activity for LSD2 with H3K4me2 peptide (residues 1–21) as substrate (LSD2 [2]): strong cofactor activity for LSD2

Molecule: DPHFHHFLLSQT (peptide, UniProt Q49A26 214-225, looked up) [wild-type NPAC dodecapeptide (residues 214–225)]
Kd [5]: 0.92 ± 0.08 µM

B4: NPAC F217A protein: full-length F217A NPAC protein (protein, UniProt Q49A26 1-553, looked up, variant F217A)
chain: B3 Cytokine-like nuclear factor … with F217A
modifications: full-length
cofactor activity of full-length NPAC protein, more NPAC and LSD2 proteins (LSD2 [1]; nucleosome demethylation, more NPAC and LSD2 proteins used, Figure S6E): residual stimulatory activity
stimulation of LSD2 demethylation of the longer H3K4me2 peptide (1–44) (LSD2 [8]): very weak or undetectable
